From ChEMBL document CHEMBL4118106 (J Med Chem, 2018)
Where a SMILES comes first, the peptide text is derived from it. Bridges are numbered along the chain shown (N, C = ends). [ ]: non-standard residue; d: D form. R5 = C=CCCC[C@@](C)(N)C(=O)O; S5 = C=CCCC[C@](C)(N)C(=O)O

Assay: Inhibition of EGFP-fused MERS-CoV spike protein mediated cell-cell fusion between viral protein expressing human 293T cells and human HuH7 target cells after 4 hrs by inverted fluorescence microscopic analysis
Set-up: species or system Middle East respiratory syndrome-related coronavirus
How it was run: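 Huh-7 target cells expressing DPP4 were seeded at 5 × 10^4/well and kept at 37 °C for 5 h. Inhibitors were added, then 293T effector cells co-expressing S protein and EGFP (1 × 10^4/well); 293T/EGFP-only cells served as negative control. After 4 h coculture at 37 °C, fused and unfused cells were counted by fluorescence microscopy.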

| SMILES | EC50 |
| --- | --- |
| CSCC[C@H](NC(=O)[C@]1(C)CCC/C=C\CCC[C@](C)(NC(=O)[C@H](CC(C)C)NC(C)=O)C(=O)N[C@@H](CC(C)C)C(=O)N[C@@H]([C@@H](C)O)C(=O)N[C@@H](Cc2ccc(O)cc2)C(=O)N1)C(=O)N[C@@H](CC(C)C)C(=O)N[C@@H](CO)C(=O)N[C@@H](CC(C)C)C(=O)N[C@@H](CCC(N)=O)C(=O)N[C@@H](CCC(N)=O)C(=O)N[C@H](C(=O)N[C@H](C(=O)N[C@@H](CCCCN)C(=O)N[C@@H](C)C(=O)N[C@@H](CC(C)C)C(=O)N[C@@H](CC(N)=O)C(=O)N[C@@H](CCC(=O)O)C(=O)N[C@@H](CO)C(=O)N[C@@H](Cc1ccc(O)cc1)C(N)=O)C(C)C)C(C)C | 3.9 µM |
| C=CCCC[C@](C)(NC(=O)[C@H](CCC(=O)O)NC(=O)[C@H](CC(N)=O)NC(=O)[C@H](CC(C)C)NC(=O)[C@](C)(CCCC=C)NC(=O)[C@H](CCCCN)NC(=O)[C@@H](NC(=O)[C@@H](NC(=O)[C@H](CCC(N)=O)NC(=O)[C@H](CCC(N)=O)NC(=O)[C@H](CC(C)C)NC(=O)[C@H](CO)NC(=O)[C@H](CC(C)C)NC(=O)[C@H](CCSC)NC(=O)[C@H](CCC(=O)O)NC(=O)[C@H](Cc1ccc(O)cc1)NC(=O)[C@@H](NC(=O)[C@H](CC(C)C)NC(=O)[C@H](CC(=O)O)NC(=O)[C@H](CC(C)C)NC(C)=O)[C@@H](C)O)C(C)C)C(C)C)C(=O)N[C@@H](Cc1ccc(O)cc1)C(N)=O | 3.55 µM |
| C=CCCC[C@](C)(NC(=O)[C@H](Cc1ccc(O)cc1)NC(=O)[C@@H](NC(=O)[C@H](CC(C)C)NC(=O)[C@](C)(CCCC=C)NC(=O)[C@H](CC(C)C)NC(C)=O)[C@@H](C)O)C(=O)N[C@@H](CCSC)C(=O)N[C@@H](CC(C)C)C(=O)N[C@@H](CO)C(=O)N[C@@H](CC(C)C)C(=O)N[C@@H](CCC(N)=O)C(=O)N[C@@H](CCC(N)=O)C(=O)N[C@H](C(=O)N[C@H](C(=O)N[C@@H](CCCCN)C(=O)N[C@@H](C)C(=O)N[C@@H](CC(C)C)C(=O)N[C@@H](CC(N)=O)C(=O)N[C@@H](CCC(=O)O)C(=O)N[C@@H](CO)C(=O)N[C@@H](Cc1ccc(O)cc1)C(N)=O)C(C)C)C(C)C | 10.9 µM |
| CSCC[C@H](NC(=O)[C@H](CCC(=O)O)NC(=O)[C@H](Cc1ccc(O)cc1)NC(=O)[C@@H](NC(=O)[C@H](CC(C)C)NC(=O)[C@H](CC(=O)O)NC(=O)[C@H](CC(C)C)NC(C)=O)[C@@H](C)O)C(=O)N[C@@H](CC(C)C)C(=O)N[C@@H](CO)C(=O)N[C@@H](CC(C)C)C(=O)N[C@@H](CCC(N)=O)C(=O)N[C@@H](CCC(N)=O)C(=O)N[C@H](C(=O)N[C@H](C(=O)N[C@@H](CCCCN)C(=O)N[C@@H](C)C(=O)N[C@@H](CC(C)C)C(=O)N[C@@H](CC(N)=O)C(=O)N[C@@H](CCC(=O)O)C(=O)N[C@@H](CO)C(=O)N[C@@H](Cc1ccc(O)cc1)C(N)=O)C(C)C)C(C)C | > 50 µM |
| C=CCCC[C@](C)(NC(=O)[C@H](CC(N)=O)NC(=O)[C@H](CC(C)C)NC(=O)[C@H](C)NC(=O)[C@](C)(CCCC=C)NC(=O)[C@@H](NC(=O)[C@@H](NC(=O)[C@H](CCC(N)=O)NC(=O)[C@H](CCC(N)=O)NC(=O)[C@H](CC(C)C)NC(=O)[C@H](CO)NC(=O)[C@H](CC(C)C)NC(=O)[C@H](CCSC)NC(=O)[C@H](CCC(=O)O)NC(=O)[C@H](Cc1ccc(O)cc1)NC(=O)[C@@H](NC(=O)[C@H](CC(C)C)NC(=O)[C@H](CC(=O)O)NC(=O)[C@H](CC(C)C)NC(C)=O)[C@@H](C)O)C(C)C)C(C)C)C(=O)N[C@@H](CO)C(=O)N[C@@H](Cc1ccc(O)cc1)C(N)=O | 10.9 µM |
| C=CCCC[C@](C)(NC(=O)[C@H](CC(C)C)NC(=O)[C@H](CCSC)NC(=O)[C@H](CCC(=O)O)NC(=O)[C@](C)(CCCC=C)NC(=O)[C@@H](NC(=O)[C@H](CC(C)C)NC(=O)[C@H](CC(=O)O)NC(=O)[C@H](CC(C)C)NC(C)=O)[C@@H](C)O)C(=O)N[C@@H](CC(C)C)C(=O)N[C@@H](CCC(N)=O)C(=O)N[C@@H](CCC(N)=O)C(=O)N[C@H](C(=O)N[C@H](C(=O)N[C@@H](CCCCN)C(=O)N[C@@H](C)C(=O)N[C@@H](CC(C)C)C(=O)N[C@@H](CC(N)=O)C(=O)N[C@@H](CCC(=O)O)C(=O)N[C@@H](CO)C(=O)N[C@@H](Cc1ccc(O)cc1)C(N)=O)C(C)C)C(C)C | 8.21 µM |
| CSCC[C@H](NC(=O)[C@H](CCC(=O)O)NC(=O)[C@H](Cc1ccc(O)cc1)NC(=O)[C@@H](NC(=O)[C@H](CC(C)C)NC(=O)[C@H](CC(=O)O)NC(=O)[C@H](CC(C)C)NC(C)=O)[C@@H](C)O)C(=O)N[C@@H](CC(C)C)C(=O)N[C@@H](CO)C(=O)N[C@@H](CC(C)C)C(=O)N[C@@H](CCC(N)=O)C(=O)N[C@]1(C)CCC/C=C\CCC[C@](C)(C(=O)N[C@@H](CC(C)C)C(=O)N[C@@H](CC(N)=O)C(=O)N[C@@H](CCC(=O)O)C(=O)N[C@@H](CO)C(=O)N[C@@H](Cc2ccc(O)cc2)C(N)=O)NC(=O)[C@H](CCCCN)NC(=O)[C@H](C(C)C)NC(=O)[C@H](C(C)C)NC1=O (Ac-LDLTYEMLSLQ[R5]VVK[R5]LNESY-NH2; staple (Z) 12-16) | 16.3 µM |
| CSCC[C@H](NC(=O)[C@H](CCC(=O)O)NC(=O)[C@H](Cc1ccc(O)cc1)NC(=O)[C@@H](NC(=O)[C@H](CC(C)C)NC(=O)[C@H](CC(=O)O)NC(=O)[C@H](CC(C)C)NC(C)=O)[C@@H](C)O)C(=O)N[C@@H](CC(C)C)C(=O)N[C@@H](CO)C(=O)N[C@@H](CC(C)C)C(=O)N[C@@H](CCC(N)=O)C(=O)N[C@@]1(C)CCC/C=C\CCC[C@@](C)(C(=O)N[C@@H](CC(C)C)C(=O)N[C@@H](CC(N)=O)C(=O)N[C@@H](CCC(=O)O)C(=O)N[C@@H](CO)C(=O)N[C@@H](Cc2ccccc2)C(N)=O)NC(=O)[C@H](CCCCN)NC(=O)[C@H](C(C)C)NC(=O)[C@H](C(C)C)NC1=O (Ac-LDLTYEMLSLQ[S5]VVK[S5]LNESF-NH2; staple (Z) 12-16) | 2.16 µM |
| C=CCCC[C@](C)(NC(=O)[C@H](CCCCN)NC(=O)[C@@H](NC(=O)[C@@H](NC(=O)[C@](C)(CCCC=C)NC(=O)[C@H](CCC(N)=O)NC(=O)[C@H](CC(C)C)NC(=O)[C@H](CO)NC(=O)[C@H](CC(C)C)NC(=O)[C@H](CCSC)NC(=O)[C@H](CCC(=O)O)NC(=O)[C@H](Cc1ccc(O)cc1)NC(=O)[C@@H](NC(=O)[C@H](CC(C)C)NC(=O)[C@H](CC(=O)O)NC(=O)[C@H](CC(C)C)NC(C)=O)[C@@H](C)O)C(C)C)C(C)C)C(=O)N[C@@H](CC(C)C)C(=O)N[C@@H](CC(N)=O)C(=O)N[C@@H](CCC(=O)O)C(=O)N[C@@H](CO)C(=O)N[C@@H](Cc1ccc(O)cc1)C(N)=O (Ac-LDLTYEMLSLQ[S5]VVK[S5]LNESY-NH2) | 20.6 µM |
| C=CCCC[C@](C)(NC(=O)[C@H](CCSC)NC(=O)[C@H](CCC(=O)O)NC(=O)[C@H](Cc1ccc(O)cc1)NC(=O)[C@@H](NC(=O)[C@H](CC(C)C)NC(=O)[C@H](CC(=O)O)NC(=O)[C@H](CC(C)C)NC(C)=O)[C@@H](C)O)C(=O)N[C@@H](CO)C(=O)N[C@@H](CC(C)C)C(=O)N[C@@H](CCC(N)=O)C(=O)N[C@@](C)(CCCC=C)C(=O)N[C@H](C(=O)N[C@H](C(=O)N[C@@H](CCCCN)C(=O)N[C@@H](C)C(=O)N[C@@H](CC(C)C)C(=O)N[C@@H](CC(N)=O)C(=O)N[C@@H](CCC(=O)O)C(=O)N[C@@H](CO)C(=O)N[C@@H](Cc1ccc(O)cc1)C(N)=O)C(C)C)C(C)C (Ac-LDLTYEM[S5]SLQ[S5]VVKALNESY-NH2) | 4.49 µM |
